This is an account of results in ChEMBL document CHEMBL5352450, “Synthesis and structure-activity relationship studies of original cyclic diadenosine derivatives as nanomolar inhibitors of NAD kinase from pathogenic bacteria” (Eur J Med Chem, 2023).

Activity calls are given as the source filed them. The rule behind the calls is not given here.

What is called Ki is the equilibrium dissociation constant of an inhibitor or competing ligand from its target.

Test [1] deals with Staphylococcus aureus. The experiment in a line: Antibacterial activity against Staphylococcus aureus assessed as reduction in bacterial growth at 0.01 ug/ml incubated for 6 hrs by microplate reader assay. Format: functional, organism-based. As to conditions: dose 0.01 µg/ml. A digest of the protocol: (§1)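 Overnight 37°C BHI cultures (S. aureus Xen36; L. monocytogenes EGDe) diluted 1:100 into BHI with compound at 0.01 µg/mL in 25% PBS/10% DMSO (S. aureus) or 25% PBS/1% DMSO (Listeria). Controls: vehicle and 10 µg/mL levofloxacin. Shaken at 200 rpm, 37°C, 6 h; growth read on plate reader as percent growth; n=6 biological replicates, one-way ANOVA.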

Test [2] deals with Staphylococcus aureus. Description: Antibacterial activity against Staphylococcus aureus assessed as bacterial growth inhibition in presence of polymyxin B by microplate reader assay. Format: functional, organism-based. A digest of the protocol:
(§2)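 Same diluted-culture BHI set-up (S. aureus Xen36 in 25% PBS/10% DMSO; L. monocytogenes EGDe in 25% PBS/1% DMSO) with each compound plus polymyxin B at 20, 40, 60 or 80 µg/mL. Incubated shaking at 200 rpm, 37°C; growth monitored by microplate reader.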

Test [3] relates to Listeria monocytogenes. Description: Antibacterial activity against Listeria monocytogenes assessed as bacterial growth inhibition in presence of polymyxin B by microplate reader assay. Format: functional, organism-based. In a few lines:
as §2

Another test concerns the target T1, NAD kinase 1 (Listeria monocytogenes serotype 4b (strain F2365), UniProt Q721J8).
T1 sequence (Q721J8 whole entry): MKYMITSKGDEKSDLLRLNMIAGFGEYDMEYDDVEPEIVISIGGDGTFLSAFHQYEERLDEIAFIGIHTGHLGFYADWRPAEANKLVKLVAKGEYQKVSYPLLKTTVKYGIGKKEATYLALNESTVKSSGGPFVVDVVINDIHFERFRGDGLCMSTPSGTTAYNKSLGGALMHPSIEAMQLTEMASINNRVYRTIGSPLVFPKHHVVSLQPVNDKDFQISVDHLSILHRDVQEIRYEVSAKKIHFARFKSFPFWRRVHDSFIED
The experiment in a line: Inhibition of Listeria monocytogenes NADK1 expressed in Escherichia coli assessed as inhibition constant measured every 32 secs for 32 mins by absorbance based analysis.

For test [4], the system named is Listeria monocytogenes. Description: Antibacterial activity against Listeria monocytogenes assessed as reduction in bacterial growth at 0.01 ug/ml incubated for 6 hrs by microplate reader assay. As to conditions: dose 0.01 µg/ml. It is filed as functional, organism-based. In a few lines: as §1

On to `Nc1ncnc2c1ncn2[C@@H]1O[C@H](CN2CC#Cc3nc4c(N)ncnc4n3[C@@H]3O[C@H](CNC(=O)CNC(=O)C2)[C@@H](O)[C@H]3O)[C@@H](O)[C@H]1O`, for which the outcome in the test with Staphylococcus aureus [1], in the test with Listeria monocytogenes [3] and with Listeria monocytogenes [4] was inactive. Moreover, the result in the test on Staphylococcus aureus [2] was Active. The Ki on NAD kinase 1 was determined as 15 µM.

Regarding `NCCS(=O)(=O)NC[C@H]1O[C@@H](n2c(C#CCOC[C@H]3O[C@@H](n4cnc5c(N)ncnc54)[C@H](O)[C@@H]3O)nc3c(N)ncnc32)[C@H](O)[C@@H]1O`, the inhibition constant (Ki) on NAD kinase 1 came out at 5.5 µM.

Regarding `NCC(=O)NC[C@H]1O[C@@H](n2c(C#CCN(CC(=O)O)C[C@H]3O[C@@H](n4cnc5c(N)ncnc54)[C@H](O)[C@@H]3O)nc3c(N)ncnc32)[C@H](O)[C@@H]1O`, at NAD kinase 1, the inhibitory constant (Ki) amounted to 104 µM.

In the case of `Nc1ncnc2c1ncn2[C@@H]1O[C@H](COCC#Cc2nc3c(N)ncnc3n2[C@@H]2O[C@H](CO)[C@@H](O)[C@H]2O)[C@@H](O)[C@H]1O`, the outcome with Listeria monocytogenes [4] was inactive.

`NCCCNC(=O)NC[C@H]1O[C@@H](n2c(C#CCN(CC(=O)O)C[C@H]3O[C@@H](n4cnc5c(N)ncnc54)[C@H](O)[C@@H]3O)nc3c(N)ncnc32)[C@H](O)[C@@H]1O`: the Ki at NAD kinase 1 stood at 16 µM.

As for `NCCS(=O)(=O)NC[C@H]1O[C@@H](n2c(C#CCN(CC(=O)O)C[C@H]3O[C@@H](n4cnc5c(N)ncnc54)[C@H](O)[C@@H]3O)nc3c(N)ncnc32)[C@H](O)[C@@H]1O`, on NAD kinase 1, the Ki was 91 µM.

Turning to `NCCN(CC#Cc1nc2c(N)ncnc2n1[C@@H]1O[C@H](CNC(=O)CC(=O)O)[C@@H](O)[C@H]1O)C[C@H]1O[C@@H](n2cnc3c(N)ncnc32)[C@H](O)[C@@H]1O`, on NAD kinase 1, the Ki was found to be 53 µM.

For the compound `Nc1ncnc2c1ncn2[C@@H]1O[C@H](CN2CC#Cc3nc4c(N)ncnc4n3[C@@H]3O[C@H](CNC(=O)NCCNC(=O)C2)[C@@H](O)[C@H]3O)[C@@H](O)[C@H]1O`, the outcome in the test with Staphylococcus aureus [1], in the test on Listeria monocytogenes [3] and with Listeria monocytogenes [4] was inactive. The outcome in the test on Staphylococcus aureus [2] was Active. On NAD kinase 1, the inhibitory constant (Ki) came out at 7.6 µM.

`Nc1ncnc2c1ncn2[C@@H]1O[C@H](CN2CC#Cc3nc4c(N)ncnc4n3[C@@H]3O[C@H](CNC(=O)CC(=O)NCC2)[C@@H](O)[C@H]3O)[C@@H](O)[C@H]1O`: the result in the test on Staphylococcus aureus [1], in the test on Listeria monocytogenes [3] and in the test on Listeria monocytogenes [4] was inactive. In the test with Staphylococcus aureus [2], the outcome was Active. Moreover, the Ki at NAD kinase 1 was found to be 6.8 µM.

For the compound `C[C@H]1COc2c(N3CCN(C)CC3)c(F)cc3c(=O)c(C(=O)O)cn1c23`, in the test on Listeria monocytogenes [4], the outcome was inactive.

As to `Nc1ncnc2c1ncn2[C@@H]1O[C@H](CN2CC#Cc3nc4c(N)ncnc4n3[C@@H]3O[C@H](CNC(=O)NCCCNC(=O)C2)[C@@H](O)[C@H]3O)[C@@H](O)[C@H]1O`, the outcome with Staphylococcus aureus [1], in the test with Listeria monocytogenes [3] and in the test with Listeria monocytogenes [4] was inactive. In the test with Staphylococcus aureus [2], the outcome was Active. Moreover, the inhibition constant Ki on NAD kinase 1 amounted to 0.177 µM.

Take `Nc1ncnc2c1ncn2[C@@H]1O[C@H](CN2CC#Cc3nc4c(N)ncnc4n3[C@@H]3O[C@H](CNC(=O)CCNC(=O)C2)[C@@H](O)[C@H]3O)[C@@H](O)[C@H]1O`: the result in the test on Staphylococcus aureus [1], with Listeria monocytogenes [3] and with Listeria monocytogenes [4] was inactive. In the test on Staphylococcus aureus [2], the result was Active. For the same compound, the Ki on NAD kinase 1 was found to be 0.504 µM.

Turning to `NCCNC(=O)NC[C@H]1O[C@@H](n2c(C#CCN(CC(=O)O)C[C@H]3O[C@@H](n4cnc5c(N)ncnc54)[C@H](O)[C@@H]3O)nc3c(N)ncnc32)[C@H](O)[C@@H]1O`, on NAD kinase 1, the Ki came to 18 µM.

Turning to `Nc1ncnc2c1ncn2[C@@H]1O[C@H](CN2CC#Cc3nc4c(N)ncnc4n3[C@@H]3O[C@H](CNS(=O)(=O)CCNC(=O)C2)[C@@H](O)[C@H]3O)[C@@H](O)[C@H]1O`, the result with Staphylococcus aureus [1], in the test on Listeria monocytogenes [3] and in the test with Listeria monocytogenes [4] was inactive. Moreover, the result in the test with Staphylococcus aureus [2] was Active. Moreover, the Ki on NAD kinase 1 was 0.054 µM.

Turning to `NCCC(=O)NC[C@H]1O[C@@H](n2c(C#CCN(CC(=O)O)C[C@H]3O[C@@H](n4cnc5c(N)ncnc54)[C@H](O)[C@@H]3O)nc3c(N)ncnc32)[C@H](O)[C@@H]1O`, the inhibitory constant (Ki) on NAD kinase 1 worked out at 19 µM.
